Laboratory results: PMC2889672 (Biochemistry, 2010)

Legend:
S. pneumoniae UPPS [1] = biological target: T1, S. pneumoniae UPPS (Streptococcus pneumoniae serotype 4, UniProt Q97SR4); experiment: Biomol Green assay of UPPS activity; assay type: biochemical
T1 sequence (Q97SR4 1-252): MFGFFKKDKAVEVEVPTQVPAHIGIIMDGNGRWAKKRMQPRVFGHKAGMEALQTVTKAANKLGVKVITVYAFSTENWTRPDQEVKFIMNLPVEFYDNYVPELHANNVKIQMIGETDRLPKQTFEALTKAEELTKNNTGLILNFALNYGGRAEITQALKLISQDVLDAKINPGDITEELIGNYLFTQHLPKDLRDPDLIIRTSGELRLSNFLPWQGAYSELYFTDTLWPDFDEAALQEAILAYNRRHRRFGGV
Method in brief: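 His-tagged S. pneumoniae UPPS expressed in E. coli BL21(DE3) and purified by Ni-NTA and size exclusion, then mixed 1:2 (w/v) with liposomes of total E. coli lipid extract. Released phosphate quantified with Biomol Green reagent.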

S. pneumoniae UPPS [2] = biological target: T1, S. pneumoniae UPPS; experiment: Photo-cross-linking with Photo-probe and mass spectrometry; assay type: binding; settings: 30 μM UPPS, 30 μM Photo-probe, UV 350 nm 10 min
S. pneumoniae UPPS [3] = biological target: T1, S. pneumoniae UPPS; experiment: Protein fluorescence binding experiments; settings: excitation 285 nm; 1 μM UPPS, 5 μM compound
Method in brief: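 Intrinsic protein fluorescence: emission scanned 300−500 nm at excitation 285 nm. Buffer: 100 mM HEPES pH 7.3, 0.5 mM MgCl2, 50 mM KCl, 1.25% DMSO. Test compound (final 5 μM) preincubated 15 min with UPPS (final 1 μM) before adding FsPP (15 μM), IsPP (40 μM) or both. Spectra are averages of two scans.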

Row | IC50 (S. pneumoniae UPPS [1]) [nM] | binding to and modification of UPPS in the absence of substrate (S. pneumoniae UPPS [2]) | change of intrinsic fluorescence of S. pneumoniae UPPS upon addition of compound (S. pneumoniae UPPS [3]) | SMILES
1 | 630 | bound to and modified UPPS | – | O=C(Nc1ccc(C(=O)c2ccccc2)cc1)C1=C(O)C(CCc2ccccc2)NC1=O (stereo not shown) [Photo-probe, N-(4-Benzoylphenyl)-4-hydroxy-2-oxo-5-phenethyl-2,5-dihydro-1H-pyrrole-3-carboxamide]
2 | 450 | – | increased | CC1(Cc2ccccc2)NC(=O)C(C(=O)Nc2ccc(C3CCCCC3)cc2)=C1O (stereo not shown) [compound 1, 5-benzyl-4-hydroxy-5-methyl-2-oxo-2,5-dihydro-1H-pyrrole-3-carboxylic acid (4-cyclohexylphenyl)amide]
